The source of these data is ChEMBL document CHEMBL1122142, “Synthesis and antiinflammatory activity of hexahydrothiopyrano[4,3-c]pyrazoles and related analogues” (J Med Chem, 1982).

SMILES strings stand for the structures.

For data set [1], the system named is Cavia porcellus. Description: Tested in delayed hypersensitivity skin reaction (DHSR) after subcutaneous administration, activity reported as percent inhibition of erythema/induration of lesion; 9/24. The class given is functional. Summed up:
(§1)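 Male Hartley guinea pigs were sensitized with Mycobacterium tuberculosis in Freund's incomplete adjuvant, injected into each hind footpad and subcutaneously at the neck. After 3 weeks, 1.2 μg PPD was given intradermally. Compound in sesame oil was given sc, 3 animals per group, 30 min before and 5 h after PPD; screening dose 50 mg/kg.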

Data set [2] relates to Mus musculus. As to the kind of experiment: The compound was evaluated for the mouse active Arthus (MAA) reaction activity for an ip dose of 150 mg/kg in mouse. In kind it is functional. The settings on record: route intraperitoneal. Put shortly: (§2)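 CD-1 mice were sensitized ip with a 1:1 Freund's complete adjuvant emulsion containing BSA in saline, 5 weeks before challenge. Compound was suspended in 1% Na CMC in pyrogen-free saline and given as one ip or oral dose 1 h before skin challenge with BSA. Screening doses were 150 mg/kg ip and 300 mg/kg po, with some at 75 or 50 mg/kg ip. Lesions were excised 3.5 h after challenge and weighed against controls.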

Data set [3] deals with Mus musculus. Description: Inhibition of Mouse active Arthus (MAA) reaction activity was determined for an ip dose of 150 mg/kg in mouse; 21-30%. The class given is functional. The settings on record: route intraperitoneal.
Data set [4] concerns Mus musculus. As to the kind of experiment: Inhibition of Mouse active Arthus (MAA) reaction activity was determined for peroral dose of 150 mg/kg in mouse; 21-30%. In kind it is functional. As to conditions: route oral.
Data set [5] relates to Cavia porcellus. Description: The compound was evaluated for the delayed hypersensitivity skin reaction (DHSR) activity after subcutaneous administration; 14/36.
In data set [6] the test system is Mus musculus. Description: Mouse active Arthus (MAA) reaction activity was determined for an ip dose of 150 mg/kg in mouse; 31-40%. The class given is functional. As to conditions: route intraperitoneal.
The subject of data set [7] is Cavia porcellus. As to the kind of experiment: The compound was evaluated for the delayed hypersensitivity skin reaction (DHSR) activity after subcutaneous administration; 8/19.
Data set [8] concerns Cavia porcellus. As to the kind of experiment: Tested in delayed hypersensitivity skin reaction (DHSR) after subcutaneous administration, activity reported as percent inhibition of erythema/induration of lesion; 3/4. In kind it is functional. Put shortly:
as §1

In data set [9] the test system is Mus musculus. Description: Inhibition of Mouse Active Arthus reaction following 150 mg/Kg i.p.; 41-60% inhibition. The class given is functional. The settings on record: Mus musculus, ip.
Data set [10] relates to Mus musculus. Description: The compound was evaluated for the mouse active Arthus (MAA) reaction activity for an ip dose of 150 mg/kg in mouse; 31-40%. In kind it is functional. As to conditions: route intraperitoneal. Put shortly: as §2
For data set [11], the system named is Cavia porcellus. Description: The compound was evaluated for the delayed hypersensitivity skin reaction (DHSR) activity after subcutaneous administration; 15/21.
Data set [12] relates to Cavia porcellus. Description: Tested in delayed hypersensitivity skin reaction (DHSR) after subcutaneous administration, activity reported as percent inhibition of erythema/induration of lesion; 10/0. In kind it is functional.
Data set [13] has as its system Cavia porcellus. As to the kind of experiment: Tested in delayed hypersensitivity skin reaction (DHSR) after subcutaneous administration, activity reported as percent inhibition of erythema/induration of lesion; 13/4. In kind it is functional.
The subject of data set [14] is Mus musculus. As to the kind of experiment: The compound was evaluated for the mouse active Arthus (MAA) reaction activity expressed as inhibitory dose after oral administration. The class given is functional. The settings on record: read-out: ID50 (the source's name). Summed up: as §2
The subject of data set [15] is Cavia porcellus. Description: Tested in delayed hypersensitivity skin reaction (DHSR) after subcutaneous administration, activity reported as percent inhibition of erythema/induration of lesion; 3/10. The class given is functional. Summed up: as §1
The test system of data set [16] is Mus musculus. Description: Inhibition of Mouse active Arthus (MAA) reaction activity was determined for peroral dose of 300 mg/kg in mouse; 21-30%. As to conditions: route oral. In kind it is functional.
Data set [17] deals with Cavia porcellus. As to the kind of experiment: Tested in delayed hypersensitivity skin reaction (DHSR) after subcutaneous administration, activity reported as percent inhibition of erythema/induration of lesion; 17/49. The class given is functional.
Data set [18] relates to Mus musculus. Description: Mouse active Arthus (MAA) reaction activity was determined for an peroral dose of 300 mg/kg in mouse. In kind it is functional. As to conditions: route oral.
Data set [19] has as its system Cavia porcellus. Description: Tested in delayed hypersensitivity skin reaction (DHSR) after subcutaneous administration, activity reported as percent inhibition of erythema/induration of lesion; 13/52. The class given is functional.
The nature of data set [20]: Acute toxicity as LD50 value was determined in mice administered intraperitoneally. The class given is organism-based. The settings on record: mouse, in vivo, ip.
The nature of data set [21]: Acute toxicity as LD50 value was determined in mice administered orally. In kind it is organism-based. The settings on record: mouse, in vivo, po.
Data set [22] relates to Mus musculus. As to the kind of experiment: The compound was evaluated for the mouse active Arthus (MAA) reaction activity expressed as inhibitory dose after ip administration. The class given is functional. The settings on record: read-out: ID50 (the source's name). Put shortly: as §2
In data set [23] the test system is Rattus norvegicus. As to the kind of experiment: Carrageenan-induced edema was determined after intraperitoneal administration. The settings on record: ip, read-out: ID50 (the source's name). The class given is functional. Put shortly:
(§3)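 Adult male Sprague-Dawley (CD) rats, 160–200 g. Single dose in 1% CMC given 2 h before footpad injection of 0.05 mL 1% carrageenin in pyrogen-free saline. Paws removed and weighed at 3 h, with the contralateral paw as control. ID50 is the dose giving 50% edema inhibition.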
(In the carrageenan paw model, swelling and tenderness develop within hours.)

The test system of data set [24] is Rattus norvegicus. As to the kind of experiment: Carrageenan-induced edema was determined after oral administration. The settings on record: read-out: ID50 (the source's name). The class given is functional. Summed up: as §3
Data set [25] has as its system Rattus norvegicus. Description: Adjuvant-induced arthritis was determined for a dose of 150 mg/kg administered intraperitoneally; 16/72. In kind it is functional. The settings on record: ip, route intraperitoneal. Put shortly: (§4)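 Male Lewis rats; day 0, 0.50 mg desiccated Mycobacterium butyricum in 0.10 mL light mineral oil into left plantar paw. Compound dissolved or suspended in 1% CMC, dosed daily for 21 days starting the day before adjuvant. On day 21, injected and noninjected hind paws weighed. Values are percent inhibition, local (injected paw)/systemic (noninjected paw).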

The test system of data set [26] is Rattus norvegicus. As to the kind of experiment: Adjuvant-induced arthritis was determined for a dose of 150 mg/kg administered orally; 17/0. The class given is functional. As to conditions: po. Summed up: as §4
Data set [27] deals with Rattus norvegicus. As to the kind of experiment: Adjuvant-induced arthritis was determined for a dose of 75 mg/kg intraperitoneal administration; 28/78. In kind it is functional. The settings on record: ip. Summed up: as §4
Data set [28] relates to Rattus norvegicus. As to the kind of experiment: Adjuvant-induced arthritis was determined for a dose of 75 mg/kg oral administration; 1/0. In kind it is functional. Put shortly: as §4
A short description of data set [29]: Therapeutic ratio was determined for intraperitoneal administration. The class given is ADME. As to conditions: ip; read-out: TR.
The test system of data set [30] is Cavia porcellus. As to the kind of experiment: Tested in delayed hypersensitivity skin reaction (DHSR) after subcutaneous administration, activity reported as percent inhibition of erythema/induration of lesion; 14/25. In kind it is functional.
Data set [31] has as its system Mus musculus. As to the kind of experiment: The compound was evaluated for the mouse active Arthus (MAA) reaction activity for an ip screening dose of 75 mg/kg; 21-30%. The settings on record: route intraperitoneal. The class given is functional. Put shortly: as §2
Data set [32] has as its system Cavia porcellus. As to the kind of experiment: Tested in delayed hypersensitivity skin reaction (DHSR) after subcutaneous administration, activity reported as percent inhibition of erythema/induration of lesion; 11/66. The class given is functional.
Data set [33] deals with Cavia porcellus. Description: The compound was evaluated for the delayed hypersensitivity skin reaction (DHSR) activity after subcutaneous administration; 11/33.

What is called inhibition in vivo is the drop in the measured response relative to a control, in per cent. One may read the LD50 as the dose expected to kill half of the subjects tested. A higher LD50 goes with a less toxic substance.

On to `CC(=O)N1N=C2/C(=C/c3cccnc3)CSCC2C1c1cccnc1` (stereo unspecified), for which the Activity in the data set with Cavia porcellus [1] is 9. In addition, the inhibition in vivo at 150 mg/kg in the data set with Mus musculus [2] was under 20%.

For the compound `CCCN1N=C2/C(=C/c3ccc(Cl)cc3)CSCC2C1c1ccc(Cl)cc1` (stereo unspecified), the inhibition in vivo at 150 mg/kg in the data set on Mus musculus [3] and in the data set with Mus musculus [4] was 21% throughout. Also, the Activity in the data set on Cavia porcellus [5] was 14.

In the data set on Mus musculus [6], `CCCN1N=C2/C(=C/c3ccccc3C)CSCC2C1c1ccccc1C` (stereo unspecified) yielded an inhibition in vivo at 150 mg/kg of 31%. This compound also showed an Activity in the data set with Cavia porcellus [7] of 8.

For the compound `O=S1(=O)C/C(=C\c2ccccc2)C2=NNC(c3ccccc3)C2C1` (stereo unspecified), the Activity in the data set with Cavia porcellus [8] came out at 3. Besides, in the data set with Mus musculus [9], testing at 150 mg/kg gave an inhibition in vivo of 41%.

In turn, `CCCn1nc(-c2ccc(C)cc2)c2c1/C(=C/c1ccc(C)cc1)CSC2` returned an inhibition in vivo at 150 mg/kg in the data set with Mus musculus [10] of 31%. Also, in the data set on Cavia porcellus [11], the Activity was found to be 15.

In the data set with Cavia porcellus [12], `Cc1ccc(/C=C2\CS(=O)(=O)CC3C2=NN(CCc2ccccc2)C3c2ccc(C)cc2)cc1` (stereo unspecified) registered an Activity of 10.

Regarding `CC(C)(C)c1ccc(/C=C2\CS(=O)(=O)CC3C2=NN(CCc2ccccc2)C3c2ccc(C(C)(C)C)cc2)cc1` (stereo unspecified), in the data set on Cavia porcellus [13], the Activity worked out at 13. The ED50 with Mus musculus [14] was over 600 mg/kg.

`CCCN1N=C2/C(=C/c3ccccc3)CS(=O)(=O)CC2C1c1ccccc1` (stereo unspecified) showed an Activity with Cavia porcellus [15] of 3. The compound further registered an inhibition in vivo at 300 mg/kg in the data set with Mus musculus [16] of 21%. Also, the inhibition in vivo at 150 mg/kg in the data set with Mus musculus [9] is 41%.

In the data set with Cavia porcellus [17], `CCCN1N=C2/C(=C/c3ccc(OC)cc3)CS(=O)(=O)CC2C1c1ccc(OC)cc1` (stereo unspecified) registered an Activity of 17. In the data set on Mus musculus [18], this compound registered an inhibition in vivo at 300 mg/kg of under 20%. Moreover, in the data set on Mus musculus [6], the inhibition in vivo at 150 mg/kg turned out to be 31%.

Compound `CCCN1N=C2/C(=C/c3ccc(C)cc3)CS(=O)(=O)CC2C1c1ccc(C)cc1` (stereo unspecified) came in with an Activity in the data set on Cavia porcellus [19] of 13. Also, the median lethal dose (LD50) in [20] was 3400 mg/kg; in [21], over 4000 mg/kg. The ED50 with Mus musculus [22] was 140 mg/kg; in the data set with Mus musculus [14] it was over 600 mg/kg; in the data set on Rattus norvegicus [23], 84 mg/kg; in the data set with Rattus norvegicus [24], 250 mg/kg. For the same compound, the inhibition in vivo at 150 mg/kg in the data set on Mus musculus [9] is 41%; with Rattus norvegicus [25] it was 16%; in the data set with Rattus norvegicus [26], 17%. In addition, the inhibition in vivo at 75 mg/kg with Rattus norvegicus [27] amounted to 28%; in the data set with Rattus norvegicus [28], 1%. Besides, the selectivity ratio in data set [29] is 24.

In the data set on Cavia porcellus [30], `CCCn1nc(-c2ccc(C)cc2)c2c1/C(=C/c1ccc(C)cc1)CS(=O)(=O)C2` registered an Activity of 14. In the data set with Mus musculus [31], this compound gave an inhibition in vivo at 75 mg/kg of 21%.

Regarding `CN1CCN(CCCN2N=C3/C(=C/c4ccccc4)CSCC3C2c2ccccc2)CC1` (stereo unspecified), the Activity in the data set with Cavia porcellus [32] is on record as 11. The values for the inhibition in vivo at 150 mg/kg in the data set on Mus musculus [9] and in the data set with Mus musculus [4] were 41% and 21%, respectively.

`CCCN1N=C2/C(=C/c3ccc(C)cc3)CSCC2C1c1ccc(C)cc1` (stereo unspecified) had an inhibition in vivo at 300 mg/kg in the data set on Mus musculus [18] of under 20%. The inhibition in vivo at 150 mg/kg in the data set with Mus musculus [6] was 31%. This compound also returned an Activity in the data set with Cavia porcellus [33] of 11.
